Values joined by “and” are separate entries in the source; they are usually repeats but may differ in a detail not shown here. Identical values can stand only once.
How the values were obtained:
P1NP = assay: Serum bone turnover biomarker P1NP; type: in vivo, homo sapiens; settings: 15 mg QD for 14 days
How it was run: (§1)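 Participants got test compound (5, 15 or 20 mg) or placebo once daily on day 1 and days 3–16. Serum was drawn at screening and pre-dose on days 1, 5, 7, 12 and 16, and on days 22 (±1) and 45 (±2), at the same time as baseline. CTX-1, P1NP and osteocalcin were measured by electrochemiluminescence immunoassay and BSAP by sandwich ELISA. Results are percent change from baseline versus pooled placebo.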

AXIN2 mRNA = assay: Target engagement: AXIN2 mRNA; type: in vivo, homo sapiens; settings: hair follicle
How it was run: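 Hair follicles (2 mm micropunch) and skin biopsies (4 mm) were taken from the lower back of the head on day −1 and on day 16, 8 ± 2 h after the last of 14 consecutive once-daily doses. AXIN2 mRNA was measured by qRT-PCR and normalized to the geometric mean of HPRT1, IPO8 and POLR2A. Fold change from baseline was calculated by 2^−ΔΔCt, versus 8 pooled placebo participants.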

Phase 1 Part 2 = type: in vivo, homo sapiens
How it was run: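 Healthy adults got test compound (5, 15 or 20 mg) or placebo once daily on day 1 and days 3–16. The first cohort had 6 active and 2 placebo; later cohorts had 8 active and 3 placebo, each starting with a 2:1 sentinel group. Participants were discharged day 19, with follow-up 6 ± 1 and 29 ± 2 days after the last dose. Events were graded by CTCAE, with investigator-assessed relatedness. Placebo was pooled.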

osteocalcin = assay: Serum bone turnover biomarker osteocalcin; type: in vivo, homo sapiens
How it was run: as §1

BSAP = assay: Serum bone turnover biomarker BSAP; type: in vivo, homo sapiens
How it was run: as §1

[1] = Human PK, dose-to-man and exposure predictions; settings: 15 mg once daily
lung collagen deposition = settings: cited from earlier work
Phase 1 Part 1 = type: in vivo, homo sapiens
How it was run: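 Healthy adults were randomized to one oral dose of test compound (7, 20 or 40 mg; 6 active, 2 placebo per cohort), with a sentinel pair per cohort. Participants stayed in the unit ≥72 h post-dose, with follow-up at 6 ± 1 day. Adverse events were graded by CTCAE, and relatedness was assessed by the investigator. Placebo participants were pooled across cohorts.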

## Cc1cc(-c2nccc3c2ccn3CC(=O)Nc2ccc(-c3cnccn3)cn2)ccn1 [AZD5055]
P1NP
  estimated decrease in serum P1NP compared with the placebo group: 56.3%
AXIN2 mRNA; 15 and 20 mg cohorts
  reduction of median AXIN2 mRNA levels: 50%–60%
AXIN2 mRNA; all dose levels, after 14 consecutive days of dosing
  AXIN2 mRNA expression vs placebo-treated participants: significantly reduced from baseline
Phase 1 Part 2; Part 2, 5 mg QD, N=8
  Any TEAE leading to discontinuation of IMP: 2 n (%)
Phase 1 Part 2; Part 2, 15 mg QD, N=9
  Any TEAE leading to discontinuation of IMP: 1 n (%)
Phase 1 Part 2; Part 2 MAD pooled, N=26
  Any TEAE possibly related to the IMP (as assessed by investigator): 7 (26.9%) n (%)
Phase 1 Part 2; Part 2 MAD pooled, n=26
  Abdominal pain upper: 0 n (%)
  Application site scab: 0 n (%)
  Breath odor: 1 (3.8) n (%)
  Cardiac disorders: 2 (7.7) n (%)
  Coronavirus infection: 1 (3.8) n (%)
  Cough: 0 n (%)
  Dermatitis contact: 0 n (%)
  Dizziness: 0 n (%)
  Dysgeusia: 2 n (%) and 2 (7.7) n (%)
  Epistaxis: 1 (3.8) n (%)
  Erythema: 1 (3.8) n (%)
  Eye disorders: 2 (7.7) n (%)
  Folliculitis: 1 (3.8) n (%)
  Gastrointestinal disorders: 1 (3.8) n (%)
  General disorders and administration site conditions: 11 (42.3) n (%)
  Headache: 5 (19.2) n (%)
  Infections and infestations: 2 (7.7) n (%)
  Injury, poisoning and procedural complications: 5 (19.2) n (%)
  Limb injury: 1 (3.8) n (%)
  Medical device site dermatitis: 11 (42.3) n (%)
  Nasal discomfort: 1 (3.8) n (%)
  Nausea: 0 n (%)
  Nervous system disorders: 7 (26.9) n (%)
  Participants with ≥1 TEAE: 21 (80.8%) n (%) and 21 (80.8) n (%)
  Participants with ≥1 TEAE of grade 1 severity: 16 (61.5%) n (%) and 16 (61.5) n (%)
  Participants with ≥1 TEAE of grade 2 severity: 5 (19.2%) n (%) and 5 (19.2) n (%)
  Participants with ≥1 TEAE of grade 3 severity: 0 n (%)
  Participants with ≥1 TESAE: 0 n (%)
  Photophobia: 1 (3.8) n (%)
  Post procedural erythema: 1 (3.8) n (%)
  Post procedural inflammation: 1 (3.8) n (%)
  Procedural pain: 2 (7.7) n (%)
  Respiratory, thoracic and mediastinal disorders: 2 (7.7) n (%)
  Sensation of foreign body: 1 (3.8) n (%)
  Skin abrasion: 1 (3.8) n (%)
  Skin and subcutaneous tissue disorders: 1 (3.8) n (%)
  Suture rupture: 0 n (%)
  Ventricular tachycardia: 2 (7.7) n (%)
  Vessel puncture site haematoma: 0 n (%)
  Vision blurred: 1 (3.8) n (%)
  Vomiting: 0 n (%)
  Wheezing: 0 n (%)
osteocalcin; 15 and 20 mg doses
  serum osteocalcin levels: reductions
osteocalcin; lower doses
  serum osteocalcin levels vs placebo: comparable to those in the placebo group
BSAP; 20 mg dose
  serum BSAP levels: reductions
BSAP; lower doses
  serum BSAP levels vs placebo: comparable to those in the placebo group
[1]
  predicted continuous inhibition of Porcupine across the dosing interval: > 75%
[1]; 3-fold in vitro IC50
  predicted trough AZD5055 concentration: 0.023 µmol/L
Lung collagen deposition
  collagen deposition in the lungs: reduced collagen deposition in the lungs
Phase 1 Part 1; Part 1, 7 mg
  Participants with at least one TEAE: 2 (33.3%) n (%)
Phase 1 Part 1; Part 1, 20 mg
  Participants with a grade 2 TEAE of nsVT: One
  Participants with at least one TEAE: 1 (16.7%) n (%)
Phase 1 Part 1; Part 1, 40 mg
  Participants with at least one TEAE: 1 (16.7%) n (%)
Phase 1 Part 1; Part 1 SAD pooled, N=18
  Any TEAEs possibly related to the IMP (as assessed by investigator): 3 (16.7%) n (%)

Reference: publication PMC12177174 (iScience, 2025)
